Assay results published in ChEMBL document CHEMBL3351931, “Synthesis of natural-like acylphloroglucinols with anti-proliferative, anti-oxidative and tube-formation inhibitory activity” (Eur J Med Chem, 2014).
Active and inactive are the calls of the source. The rule behind the calls is not given here.

Legend:
[1] = Antiproliferative activity against human HMEC1 cells after 72 hrs; format: functional, cell-based; conditions: HMEC-1, 72 h
How it was run: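 SV-40T-transfected HMEC-1 seeded 1.5 × 10³ cells/well in ECGM with 10% FCS, supplement mix and antibiotics, 37 °C, 5% CO2. After 24 h, a reference plate was crystal-violet stained for baseline. The remaining cells were given increasing compound concentrations (DMSO stock) for 72 h, then crystal violet stained and read at 540 nm. 0.1% DMSO in ECGM served as negative control. IC50 ± SD from three independent experiments with different passages, hexaplicates per concentration.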

[2] = Antioxidant activity in phosphate buffer assessed as trolox equivalents ratio at pH 7.4 after 15 mins by ORAC-fluorescein assay; format: physicochemical; conditions: pH 7.4, 0.25 h
How it was run: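 ORAC-FL: fluorescein probe (final 300 nM) in 75 mM phosphate buffer pH 7.4; antioxidant (test compounds 1–5 µM, five concentrations; Trolox 1–8 µM standards) preincubated with fluorescein 15 min at 37 °C. Reaction started with AAPH (final 12 mM). Fluorescence read every min for 80 min (ex 485/em 536 nm). AUC converted to Trolox equivalents; quadruplicate, ≥4 independent assays.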

[3] = test system: HMEC-1; test: Antiangiogenic activity in HMEC1 assessed as inhibition of tube formation at 6.25 to 50 uM after 19 hrs by matrigel assay; format: functional; conditions: Homo sapiens
[4] = test system: HMEC-1; test: Antiangiogenic activity in HMEC1 assessed as inhibition of tube formation at 12.5 to 100 uM after 19 hrs by matrigel assay; format: functional; conditions: Homo sapiens

Compound | IC50 [1] | Ratio [2] | inhibition [3] | inhibition [4]
CC1(C)CCc2c(cc(O)c(C(=O)c3ccc(O)c(O)c3)c2O)O1 | 0.88 µM | 2.8 | – | –
CCCC(C)C(=O)c1c(O)cc(O)c(C/C=C(\C)CCC=C(C)C)c1O (stereo not drawn) | 8.7 µM | 0.3 | – | –
CCC(C)C(=O)c1c(O)cc2c(c1O)CCC(C)(C)O2 (stereo not drawn) | 29.3 µM | 1.2 | – | –
COc1cc(C(=O)c2c(O)cc3c(c2O)CCC(C)(C)O3)cc(OC)c1O | 23.9 µM | 3 | – | –
CC(=O)c1c(O)cc(O)c2c1OC(C)(CCC=C(C)C)CC2 (stereo not drawn) | 20.3 µM | 0.8 | – | –
CCC(=O)c1c(O)cc(O)c(C/C=C(\C)CCC=C(C)C)c1O | 22.4 µM | 0.6 | – | –
CC1(C)CCc2c(cc(O)c(C(=O)c3cc(O)cc(O)c3)c2O)O1 | 25.5 µM | 3 | – | –
COc1cc(C(=O)c2c(O)cc3c(c2O)CCC(C)(C)O3)cc(O)c1O | 7.6 µM | 2.1 | – | –
CCC(C)C(=O)c1c(O)cc(O)c2c1OC(C)(CCC=C(C)C)CC2 (stereo not drawn) | – | 0.3 | – | –
CC(=O)c1c(O)cc(O)c(C/C=C(\C)CCC=C(C)C)c1O | 22.5 µM | 1 | – | –
COc1ccc(C(=O)c2c(O)cc3c(c2O)CCC(C)(C)O3)cc1 | 43.4 µM | 1.1 | – | –
CCC(C)C(=O)c1c(O)cc(O)c(C/C=C(\C)CCC=C(C)C)c1O (stereo not drawn) | 11 µM | 0.4 | Active | –
COc1cc(O)c(CC=C(C)C)c(O)c1C(=O)/C=C/c1ccc(O)cc1 [XANTHOHUMOL] | – | 2.3 | – | –
CC(C)=CCC/C(C)=C/Cc1c(O)cc(O)c(C(=O)C(C)C)c1O | 21 µM | 0.8 | – | –
COc1cc(C(=O)c2c(O)cc3c(c2O)CCC(C)(C)O3)cc(OC)c1OC | 51.5 µM | – | – | –
CC1(C)CCc2c(cc(O)c(C(=O)c3ccc(O)cc3)c2O)O1 | 53.8 µM | 6.6 | – | –
COc1ccc(C(=O)c2c(O)cc3c(c2O)CCC(C)(C)O3)cc1OC | 48 µM | 1.3 | – | Active
